# Measurements published in ChEMBL document CHEMBL1136963, “Sesterterpenes as tubulin tyrosine ligase inhibitors. First insight of structure-activity relationships and discovery of new lead” (J Med Chem, 2009).
# Active and inactive are the calls of the source. No cut-off for these calls is given here.
# Test system: J774.A1
# Assay: Cytotoxicity against mouse J774A1 cells up to >100 uM after 24 to 48 hrs by MTT assay
# Format: functional, cell-based
# Details: not given
row,Structure (SMILES),Activity
1,CC1=CC(=O)O[C@@H]1[C@@H](O)/C=C(\C)CC[C@@H]1[C@@]2(C)CCC[C@@](C)(C(=O)O)[C@@H]2[C@@H](O)C[C@@]1(C)O,inactive
2,CC1=CC(=O)O[C@@H]1[C@@H](O)/C=C(\C)CC[C@@H]1[C@@]2(C)CCC[C@]3(C)[C@@H]2[C@H](C[C@@]1(C)O)O[C@@H]3O,inactive
3,CC1=CC(=O)O/C1=C\C=C(/C)CC[C@@H]1[C@@]2(C)CCC[C@@]3(C)C(O)O[C@@H](C[C@@]1(C)O)[C@H]23 (stereo partly specified),inactive
4,CC1=CC(=O)O/C1=C\C=C(/C)CC[C@@H]1[C@@]2(C)CCC[C@@](C)(C=O)[C@@H]2[C@@H](O)C[C@@]1(C)O,inactive
5,CC1=CC(=O)O[C@@H]1[C@@H](O)/C=C(\C)CC[C@@H]1[C@@]2(C)CCC[C@@](C)(C=O)[C@@H]2[C@@H](O)C[C@@]1(C)O,inactive
6,CC1=CC(=O)O[C@@H]1[C@@H](O)/C=C(\C)CC[C@@H]1[C@@]2(C)CCC[C@@](C)(CO)[C@@H]2[C@@H](O)C[C@@]1(C)O,inactive
7,CC1=CC(=O)O[C@@H]1C/C=C(\C)CC[C@@H]1[C@@]2(C)CCC[C@@](C)(CO)[C@@H]2[C@@H](O)C[C@@]1(C)O,inactive
8,CC1=CC(=O)O[C@@H]1[C@@H](O)/C=C(\C)CC[C@@H]1[C@@]2(C)CCC[C@@]3(C)CO[C@@H](C[C@@]1(C)O)[C@@H]32,inactive
9,CC1=CC(=O)O/C1=C\C=C(/C)CC[C@@H]1[C@@]2(C)CCC[C@@]3(C)C(=O)O[C@@H](C[C@@]1(C)O)[C@H]23,inactive
10,C=C(CC[C@@H]1[C@@]2(C)CCC[C@@](C)(CO)[C@@H]2[C@@H](O)C[C@@]1(C)O)[C@@H](O)[C@@H](O)C1OC(=O)C=C1C (stereo in doubt; 23),inactive
11,C=C1C[C@@H]2OC[C@]3(C)CCC[C@](C)([C@H]1CC/C(C)=C/C[C@H]1OC(=O)C=C1C)[C@@H]23,inactive
12,C=C(CC[C@@H]1[C@@]2(C)CCC[C@@](C)(CO)[C@@H]2[C@@H](O)C[C@@]1(C)O)[C@@H](O)[C@@H](O)C1OC(=O)C=C1C (stereo in doubt; 22),inactive

# Test system: MCF7
# Assay: Cytotoxicity against human MCF7 cells up to >100 uM after 24 to 48 hrs by MTT assay
# Format: functional, cell-based
# Details: not given
row,Structure (SMILES),Activity
1,CC1=CC(=O)O[C@@H]1[C@@H](O)/C=C(\C)CC[C@@H]1[C@@]2(C)CCC[C@@](C)(C(=O)O)[C@@H]2[C@@H](O)C[C@@]1(C)O,inactive
2,CC1=CC(=O)O[C@@H]1[C@@H](O)/C=C(\C)CC[C@@H]1[C@@]2(C)CCC[C@]3(C)[C@@H]2[C@H](C[C@@]1(C)O)O[C@@H]3O,inactive
3,CC1=CC(=O)O/C1=C\C=C(/C)CC[C@@H]1[C@@]2(C)CCC[C@@]3(C)C(O)O[C@@H](C[C@@]1(C)O)[C@H]23 (stereo partly specified),inactive
4,CC1=CC(=O)O/C1=C\C=C(/C)CC[C@@H]1[C@@]2(C)CCC[C@@](C)(C=O)[C@@H]2[C@@H](O)C[C@@]1(C)O,inactive
5,CC1=CC(=O)O[C@@H]1[C@@H](O)/C=C(\C)CC[C@@H]1[C@@]2(C)CCC[C@@](C)(C=O)[C@@H]2[C@@H](O)C[C@@]1(C)O,inactive
6,CC1=CC(=O)O[C@@H]1[C@@H](O)/C=C(\C)CC[C@@H]1[C@@]2(C)CCC[C@@](C)(CO)[C@@H]2[C@@H](O)C[C@@]1(C)O,inactive
7,CC1=CC(=O)O[C@@H]1C/C=C(\C)CC[C@@H]1[C@@]2(C)CCC[C@@](C)(CO)[C@@H]2[C@@H](O)C[C@@]1(C)O,inactive
8,CC1=CC(=O)O[C@@H]1[C@@H](O)/C=C(\C)CC[C@@H]1[C@@]2(C)CCC[C@@]3(C)CO[C@@H](C[C@@]1(C)O)[C@@H]32,inactive
9,CC1=CC(=O)O/C1=C\C=C(/C)CC[C@@H]1[C@@]2(C)CCC[C@@]3(C)C(=O)O[C@@H](C[C@@]1(C)O)[C@H]23,inactive
10,C=C(CC[C@@H]1[C@@]2(C)CCC[C@@](C)(CO)[C@@H]2[C@@H](O)C[C@@]1(C)O)[C@@H](O)[C@@H](O)C1OC(=O)C=C1C (stereo in doubt; 23),inactive
11,C=C1C[C@@H]2OC[C@]3(C)CCC[C@](C)([C@H]1CC/C(C)=C/C[C@H]1OC(=O)C=C1C)[C@@H]23,inactive
12,C=C(CC[C@@H]1[C@@]2(C)CCC[C@@](C)(CO)[C@@H]2[C@@H](O)C[C@@]1(C)O)[C@@H](O)[C@@H](O)C1OC(=O)C=C1C (stereo in doubt; 22),inactive

# Test system: HEK293
# Assay: Cytotoxicity against HEK293 cells up to >100 uM after 24 to 48 hrs by MTT assay
# Format: functional, cell-based
# Details: Homo sapiens
row,Structure (SMILES),Activity
1,CC1=CC(=O)O[C@@H]1[C@@H](O)/C=C(\C)CC[C@@H]1[C@@]2(C)CCC[C@@](C)(C(=O)O)[C@@H]2[C@@H](O)C[C@@]1(C)O,inactive
2,CC1=CC(=O)O[C@@H]1[C@@H](O)/C=C(\C)CC[C@@H]1[C@@]2(C)CCC[C@]3(C)[C@@H]2[C@H](C[C@@]1(C)O)O[C@@H]3O,inactive
3,CC1=CC(=O)O/C1=C\C=C(/C)CC[C@@H]1[C@@]2(C)CCC[C@@]3(C)C(O)O[C@@H](C[C@@]1(C)O)[C@H]23 (stereo partly specified),inactive
4,CC1=CC(=O)O/C1=C\C=C(/C)CC[C@@H]1[C@@]2(C)CCC[C@@](C)(C=O)[C@@H]2[C@@H](O)C[C@@]1(C)O,inactive
5,CC1=CC(=O)O[C@@H]1[C@@H](O)/C=C(\C)CC[C@@H]1[C@@]2(C)CCC[C@@](C)(C=O)[C@@H]2[C@@H](O)C[C@@]1(C)O,inactive
6,CC1=CC(=O)O[C@@H]1[C@@H](O)/C=C(\C)CC[C@@H]1[C@@]2(C)CCC[C@@](C)(CO)[C@@H]2[C@@H](O)C[C@@]1(C)O,inactive
7,CC1=CC(=O)O[C@@H]1C/C=C(\C)CC[C@@H]1[C@@]2(C)CCC[C@@](C)(CO)[C@@H]2[C@@H](O)C[C@@]1(C)O,inactive
8,CC1=CC(=O)O[C@@H]1[C@@H](O)/C=C(\C)CC[C@@H]1[C@@]2(C)CCC[C@@]3(C)CO[C@@H](C[C@@]1(C)O)[C@@H]32,inactive
9,CC1=CC(=O)O/C1=C\C=C(/C)CC[C@@H]1[C@@]2(C)CCC[C@@]3(C)C(=O)O[C@@H](C[C@@]1(C)O)[C@H]23,inactive
10,C=C(CC[C@@H]1[C@@]2(C)CCC[C@@](C)(CO)[C@@H]2[C@@H](O)C[C@@]1(C)O)[C@@H](O)[C@@H](O)C1OC(=O)C=C1C (stereo in doubt; 23),inactive
11,C=C1C[C@@H]2OC[C@]3(C)CCC[C@](C)([C@H]1CC/C(C)=C/C[C@H]1OC(=O)C=C1C)[C@@H]23,inactive
12,C=C(CC[C@@H]1[C@@]2(C)CCC[C@@](C)(CO)[C@@H]2[C@@H](O)C[C@@]1(C)O)[C@@H](O)[C@@H](O)C1OC(=O)C=C1C (stereo in doubt; 22),inactive

# Molecular target: T1, Tubulin--tyrosine ligase (Homo sapiens, UniProt Q8NG68)
# T1 sequence (Q8NG68 whole entry): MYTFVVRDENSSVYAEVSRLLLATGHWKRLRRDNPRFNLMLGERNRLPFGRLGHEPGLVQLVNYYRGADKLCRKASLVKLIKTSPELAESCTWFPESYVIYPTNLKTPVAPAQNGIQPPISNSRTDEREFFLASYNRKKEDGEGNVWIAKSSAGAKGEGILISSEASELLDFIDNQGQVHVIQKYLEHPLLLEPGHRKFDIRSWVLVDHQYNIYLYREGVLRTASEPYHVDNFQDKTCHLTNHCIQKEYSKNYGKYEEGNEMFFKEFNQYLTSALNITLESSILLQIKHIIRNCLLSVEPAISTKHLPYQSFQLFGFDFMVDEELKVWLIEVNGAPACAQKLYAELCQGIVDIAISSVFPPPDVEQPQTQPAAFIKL
# Assay: Binding affinity to TTL by surface plasmon resonance
# Details: not given
# How it was run: (§1)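 Biacore SPR. TTL and BSA each amine-coupled (100 µg/mL in 10 mM sodium acetate, pH 5.0) to 8-12 kRU, with an unmodified reference surface. Running buffer 10 mM NaH2PO4, 150 mM NaCl, 0.5% DMSO, pH 7.4. Five-point 2-fold series, typically 0.05-10 µM, in triplicate. 25 °C, 50 µL/min, 60 s association, 200 s dissociation. Double-referenced. KD fitted from at least 10 curves.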
row,Structure (SMILES),Kd [µM]
1,CC1=CC(=O)O[C@@H]1[C@@H](O)/C=C(\C)CC[C@@H]1[C@@]2(C)CCC[C@@](C)(C(=O)O)[C@@H]2[C@@H](O)C[C@@]1(C)O,3
2,CC1=CC(=O)O[C@@H]1[C@@H](O)/C=C(\C)CC[C@@H]1[C@@]2(C)CCC[C@]3(C)[C@@H]2[C@H](C[C@@]1(C)O)O[C@@H]3O,210
3,CC1=CC(=O)O/C1=C\C=C(/C)CC[C@@H]1[C@@]2(C)CCC[C@@]3(C)C(O)O[C@@H](C[C@@]1(C)O)[C@H]23 (stereo partly specified),0.48
4,CC1=CC(=O)O/C1=C\C=C(/C)CC[C@@H]1[C@@]2(C)CCC[C@@](C)(C=O)[C@@H]2[C@@H](O)C[C@@]1(C)O,0.2
5,CC1=CC(=O)O[C@@H]1[C@@H](O)/C=C(\C)CC[C@@H]1[C@@]2(C)CCC[C@@](C)(C=O)[C@@H]2[C@@H](O)C[C@@]1(C)O,3
6,CC1=CC(=O)O[C@@H]1[C@@H](O)/C=C(\C)CC[C@@H]1[C@@]2(C)CCC[C@@](C)(CO)[C@@H]2[C@@H](O)C[C@@]1(C)O,4.7
7,CC1=CC(=O)O[C@@H]1C/C=C(\C)CC[C@@H]1[C@@]2(C)CCC[C@@](C)(CO)[C@@H]2[C@@H](O)C[C@@]1(C)O,0.072
8,CC1=CC(=O)O/C1=C\C=C(/C)CC[C@@H]1[C@@]2(C)CCC[C@@]3(C)C(=O)O[C@@H](C[C@@]1(C)O)[C@H]23,0.15
9,C=C1C[C@@H]2OC[C@]3(C)CCC[C@](C)([C@H]1CC/C(C)=C/C[C@H]1OC(=O)C=C1C)[C@@H]23,8.7

# Molecular target: Albumin (Bos taurus, UniProt P02769)
# Assay: Binding affinity to bovine serum albumin by surface plasmon resonance
# Format: ADME
# Details: cattle, isolated protein
# How it was run: as §1
# Chain of Albumin (P02769 whole entry): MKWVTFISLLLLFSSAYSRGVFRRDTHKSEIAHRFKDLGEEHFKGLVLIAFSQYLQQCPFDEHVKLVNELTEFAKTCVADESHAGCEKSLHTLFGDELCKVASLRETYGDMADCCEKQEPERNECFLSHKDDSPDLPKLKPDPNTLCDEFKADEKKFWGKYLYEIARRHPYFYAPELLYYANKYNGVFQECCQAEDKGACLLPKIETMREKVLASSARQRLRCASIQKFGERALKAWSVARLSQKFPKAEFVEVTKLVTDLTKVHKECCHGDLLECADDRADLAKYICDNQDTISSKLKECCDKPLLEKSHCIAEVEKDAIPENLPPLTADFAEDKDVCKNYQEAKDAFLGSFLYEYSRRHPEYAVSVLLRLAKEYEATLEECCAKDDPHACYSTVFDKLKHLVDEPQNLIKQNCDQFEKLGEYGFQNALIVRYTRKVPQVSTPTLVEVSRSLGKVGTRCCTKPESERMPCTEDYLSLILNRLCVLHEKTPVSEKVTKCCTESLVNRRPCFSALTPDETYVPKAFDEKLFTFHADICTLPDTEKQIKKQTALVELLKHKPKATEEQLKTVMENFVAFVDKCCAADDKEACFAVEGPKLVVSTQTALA
row,Structure (SMILES),Activity
1,CC1=CC(=O)O[C@@H]1[C@@H](O)/C=C(\C)CC[C@@H]1[C@@]2(C)CCC[C@@](C)(C(=O)O)[C@@H]2[C@@H](O)C[C@@]1(C)O,Not Active
2,CC1=CC(=O)O[C@@H]1[C@@H](O)/C=C(\C)CC[C@@H]1[C@@]2(C)CCC[C@]3(C)[C@@H]2[C@H](C[C@@]1(C)O)O[C@@H]3O,Not Active
3,CC1=CC(=O)O/C1=C\C=C(/C)CC[C@@H]1[C@@]2(C)CCC[C@@]3(C)C(O)O[C@@H](C[C@@]1(C)O)[C@H]23 (stereo partly specified),Not Active
4,CC1=CC(=O)O/C1=C\C=C(/C)CC[C@@H]1[C@@]2(C)CCC[C@@](C)(C=O)[C@@H]2[C@@H](O)C[C@@]1(C)O,Not Active
5,CC1=CC(=O)O[C@@H]1[C@@H](O)/C=C(\C)CC[C@@H]1[C@@]2(C)CCC[C@@](C)(C=O)[C@@H]2[C@@H](O)C[C@@]1(C)O,Not Active
6,CC1=CC(=O)O[C@@H]1[C@@H](O)/C=C(\C)CC[C@@H]1[C@@]2(C)CCC[C@@](C)(CO)[C@@H]2[C@@H](O)C[C@@]1(C)O,Not Active
7,CC1=CC(=O)O[C@@H]1C/C=C(\C)CC[C@@H]1[C@@]2(C)CCC[C@@](C)(CO)[C@@H]2[C@@H](O)C[C@@]1(C)O,Not Active
8,CC1=CC(=O)O[C@@H]1[C@@H](O)/C=C(\C)CC[C@@H]1[C@@]2(C)CCC[C@@]3(C)CO[C@@H](C[C@@]1(C)O)[C@@H]32,Not Active
9,CC1=CC(=O)O/C1=C\C=C(/C)CC[C@@H]1[C@@]2(C)CCC[C@@]3(C)C(=O)O[C@@H](C[C@@]1(C)O)[C@H]23,Not Active
10,C=C1C[C@@H]2OC[C@]3(C)CCC[C@](C)([C@H]1CC/C(C)=C/C[C@H]1OC(=O)C=C1C)[C@@H]23,Not Active

# Molecular target: T2, Tubulin--tyrosine ligase (Homo sapiens) (UniProt Q8NG68)
# T2 sequence (whole entry): T1 sequence (Q8NG68 whole entry)
# Assay: Inhibition of TTL in human MCF7 cells assessed as increase in delta2-tubulin level at 100 uM after 24 to 48 hrs by Western blot
# Format: cell-based
# Details: not given
# How it was run: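 MCF-7 cells were grown in DMEM with 10% FBS at 37 °C, 5% CO2, seeded at 4 × 10^5 per well, and treated 24 h later with or without 100 µM compound for 24 and 48 h. NP-40 lysates (20 µg protein, Bradford) were run on 10% SDS-PAGE and blotted. Membranes were probed overnight at 4 °C with rabbit polyclonal anti-Δ2-α-tubulin.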
row,Structure (SMILES),Activity
1,CC1=CC(=O)O[C@@H]1[C@@H](O)/C=C(\C)CC[C@@H]1[C@@]2(C)CCC[C@]3(C)[C@@H]2[C@H](C[C@@]1(C)O)O[C@@H]3O,Active
